Measurements taken from ChEMBL document CHEMBL5143722, “Antimicrobial Peptides against Multidrug-Resistant Pseudomonas aeruginosa Biofilm from Cystic Fibrosis Patients” (J Med Chem, 2022).
Calls of active or inactive are those of the source. The rule behind the calls is not given here.

Tests used:
Pseudomonas aeruginosa [1] = assay: Induction of biofilm degradation of Pseudomonas aeruginosa clinical isolate 251 at sub MIC concentration incubated for 1 hr by crystal violet staining analysis; type: functional
How it was run: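 Bacteria at 1 × 10^6 CFU/mL in BM2 grown static at 37 °C for 24 h to form biofilm. Wells rinsed of unattached cells, then exposed for 1 h to serial peptide dilutions (1.56–50 μM). Washed, stained with 0.1% crystal violet, A590 read. Biomass given as % of untreated biofilm; no-bacteria wells as blanks. At least three biological repeats.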

Pseudomonas aeruginosa [2] = assay: Antibiofilm activity against Pseudomonas aeruginosa clinical isolate 59 assessed as inhibition of biofilm formation at MIC incubated for 24 hrs by crystal violet staining based microtiter plate method; type: functional
How it was run: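 In BM2, bacteria at 1 × 10^6 CFU/mL were incubated with 2-fold serial peptide dilutions for 24 h at 37 °C without agitation. Unattached cells were washed off, and the remaining biofilm was stained with 0.1% crystal violet and read at OD590. Blanks had no bacteria. Biomass is given as % of untreated biofilm; at least three biological repeats.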

Pseudomonas aeruginosa [3] = assay: Antibiofilm activity against Pseudomonas aeruginosa PAO1 in artificial sputum medium at 50 uM incubated for 24 hrs by resazurin staining based microtiter plate method; type: functional, organism-based
How it was run: (§1)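 Washed overnight culture set to OD ~0.05 in BM2, diluted 1:100 into artificial sputum medium (pH 6.9) in 24-well plates. Grown 3 days aerobically at 37 °C with agitation. Peptides (12.5–100 μM) added for 24 h with agitation. Biofilm disrupted by cellulase for 1 h at 37 °C. Resazurin 0.02% for 1–2 h, fluorescence ex 530/em 590 nm; viability as % of untreated wells.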

Pseudomonas aeruginosa [4] = assay: Antibiofilm activity against Pseudomonas aeruginosa clinical isolate 53 assessed as inhibition of biofilm formation at 1.56 uM incubated for 24 hrs by crystal violet staining based microtiter plate method; type: functional, organism-based
How it was run: (§2)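 Washed overnight cultures in BM2 medium at 1 × 10^6 CFU/mL with 2-fold serial peptide dilutions in a U-bottom 96-well plate. Incubated 24 h at 37 °C without agitation. Unattached cells washed off, then 0.1% crystal violet stain read at 590 nm. No-bacteria blanks. Biomass expressed as % of untreated biofilm. At least three biological repeats.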

Pseudomonas aeruginosa [5] = assay: Antibiofilm activity against Pseudomonas aeruginosa PAO1 in artificial sputum medium at 100 uM incubated for 24 hrs by resazurin staining based microtiter plate method; type: functional, organism-based; how it was run: as §1
Pseudomonas aeruginosa [6] = assay: Bactericidal activity against Pseudomonas aeruginosa clinical isolate 24 derived from cystic fibrosis patient sputum assessed as killing rate at 10 uM measured after 1 hr by time-kill assay relative to control; type: functional
How it was run: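 Pooled CF patient sputum diluted 10-fold in 10 mM phosphate buffer (pH 7.0), centrifuged and 0.22 μm filtered. Bacteria at 10^6 CFU/mL in 10% sputum supernatant with 10 μM peptide for 1 h at 37 °C. Diluted and plated on LB agar; colonies counted against untreated plates.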

Pseudomonas aeruginosa [7] = assay: Antibiofilm activity against Pseudomonas aeruginosa assessed as inhibition of biofilm formation at 0.5 times of MIC incubated for 24 hrs by crystal violet staining based microtiter plate method; type: functional, organism-based; how it was run: as §2

CC(C)C[C@H](NC(=O)[C@H](CC(C)C)NC(=O)[C@H](CC(C)C)NC(=O)[C@H](CC(C)C)NC(=O)[C@H](CC(C)C)NC(=O)[C@H](CC(C)C)NC(=O)[C@H](CC(C)C)NC(=O)[C@H](CC(C)C)NC(=O)[C@H](CC(C)C)NC(=O)[C@H](CCCCN)NC(=O)[C@H](CCCCN)NC(=O)[C@@H](N)CCCCN)C(=O)N[C@@H](CCCCN)C(=O)N[C@@H](CCCCN)C(=O)N[C@@H](CCCCN)C(N)=O
Activity (Pseudomonas aeruginosa [1]): Active

CC[C@H](C)[C@H](NC(=O)[C@H](CCCCN)NC(=O)[C@H](CCC(=O)O)NC(=O)[C@H](CCCCN)NC(=O)[C@H](CO)NC(=O)[C@H](CCCCN)NC(=O)[C@H](CCCNC(=N)N)NC(=O)[C@H](Cc1ccccc1)NC(=O)[C@H](Cc1ccccc1)NC(=O)[C@H](CC(=O)O)NC(=O)CNC(=O)[C@H](CC(C)C)NC(=O)[C@@H](N)CC(C)C)C(=O)NCC(=O)N[C@@H](CCCCN)C(=O)N[C@@H](CCC(=O)O)C(=O)N[C@@H](Cc1ccccc1)C(=O)N[C@@H](CCCCN)C(=O)N[C@@H](CCCNC(=N)N)C(=O)N[C@H](C(=O)N[C@H](C(=O)N[C@@H](CCC(N)=O)C(=O)N[C@@H](CCCNC(=N)N)C(=O)N[C@H](C(=O)N[C@@H](CCCCN)C(=O)N[C@@H](CC(=O)O)C(=O)N[C@@H](Cc1ccccc1)C(=O)N[C@@H](CC(C)C)C(=O)N[C@@H](CCCNC(=N)N)C(=O)N[C@@H](CC(N)=O)C(=O)N[C@@H](CC(C)C)C(=O)N[C@H](C(=O)N1CCC[C@H]1C(=O)N[C@@H](CCCNC(=N)N)C(=O)N[C@H](C(=O)N[C@@H](CCC(=O)O)C(=O)N[C@@H](CO)C(N)=O)[C@@H](C)O)C(C)C)[C@@H](C)CC)C(C)C)[C@@H](C)CC
inhibition (INH) (Pseudomonas aeruginosa [2]): 30%

CC(C)C[C@H](NC(=O)[C@H](CC(C)C)NC(=O)[C@H](CCCCN)NC(=O)[C@H](CC(C)C)NC(=O)[C@H](CC(C)C)NC(=O)[C@H](CCCCN)NC(=O)[C@H](CCCCN)NC(=O)[C@H](CC(C)C)NC(=O)[C@H](CC(C)C)NC(=O)[C@H](CCCCN)NC(=O)[C@H](CCCCN)NC(=O)[C@H](CC(C)C)NC(=O)[C@H](CC(C)C)NC(=O)[C@H](CCCCN)NC(=O)[C@@H](N)CC(C)C)C(N)=O
Activity (Pseudomonas aeruginosa [3]): Active
inhibition (Pseudomonas aeruginosa [4]): Active
Activity (Pseudomonas aeruginosa [5]): Active
Activity (Pseudomonas aeruginosa [6]): >97.91%
inhibition (Pseudomonas aeruginosa [7]): Active
